Assay results reported in ChEMBL document CHEMBL4359870, “Identification of a new family of pyrazolo[3,4-d]pyrimidine derivatives as multitarget Fyn-Blk-Lyn inhibitors active on B- and T-lymphoma cell lines” (Eur J Med Chem, 2019).
In brackets after ≈: the same amount, converted by molar mass. Activity calls are given as the source filed them. The calls are words filed in the database; no cut-off is given here.

Assays:
[1] = Apparent permeability of compound at 500 uM after 5 hrs by UV/LC-MS analysis based GI-PAMPA assay; format: ADME
Outline: (§1)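 GI-PAMPA run with donor compound at 500 µM final, diluted from 1 mM DMSO into pH 7.4 25.0 mM phosphate buffer. Filter coated with 1% (w/v) phosphatidylcholine in dodecane. Acceptor was 50% v/v DMSO/phosphate buffer. Incubated 5 h at r.t. with gentle shaking. Donor and acceptor wells quantified by UV/LC-MS peak area. Papp and membrane retention calculated by equation, in triplicate.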

[2] = target: Tyrosine-protein kinase Blk (Homo sapiens, UniProt P51451); assay: Inhibition of BLK (unknown origin) using KVEKIGEGTYGVVYK as substrate in presence of [gamma33P]ATP as substrate in presence of [gamma33P]ATP by scintillation counting method
[3] = tested on: SU-DHL-8; assay: Antiproliferative activity against human SUDHL8 cells assessed as reduction in cell viability after 72 hrs by MTT assay; settings: SU-DHL-8, 72 h
[4] = tested on: HuT78; assay: Antiproliferative activity against human HUT78 cells assessed as reduction in cell viability after 72 hrs by MTT assay; settings: HuT78, 72 h
[5] = tested on: H9; assay: Antiproliferative activity against human H9 cells assessed as reduction in cell viability after 72 hrs by MTT assay; settings: H9, 72 h
[6] = tested on: SU-DHL-6; assay: Antiproliferative activity against human SUDHL6 cells assessed as reduction in cell viability after 72 hrs by MTT assay; settings: SU-DHL-6, 72 h
[7] = target: Tyrosine-protein kinase Lyn (Homo sapiens, UniProt P07948); assay: Inhibition of LYN (unknown origin) using KVEKIGEGTYGVVYK as substrate in presence of [gamma33P]ATP as substrate in presence of [gamma33P]ATP by scintillation counting method
Outline: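 Lyn radiometric assay with 200 µM Src-peptide, 40 µM ATP plus γ-33P ATP, 0.0013% NP-40, 10-50 ng enzyme, 10% DMSO, 30 °C for 10 min. ID50 taken from velocity fits. Ki derived assuming ATP-competitive binding, with ATP Km 39.9 µM.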

[8] = tested on: DOHH-2; assay: Antiproliferative activity against human DOHH2 cells assessed as reduction in cell viability after 72 hrs by MTT assay; settings: DOHH-2, 72 h
[9] = tested on: Farage; assay: Antiproliferative activity against human Farage cells assessed as reduction in cell viability after 72 hrs by MTT assay
[10] = Membrane retention of compound at 500 uM after 5 hrs by UV/LC-MS analysis based GI-PAMPA assay relative to control; format: ADME; outline: as §1
[11] = tested on: FEPD; assay: Antiproliferative activity against human FEPD cells assessed as reduction in cell viability after 72 hrs by MTT assay
[12] = Metabolic stability in human liver microsomes assessed as compound remaining at 50 uM after 1 hr by UV/LC-MS analysis relative to control; format: ADME, Microsome; settings: read-out: Stability
Outline: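 Human liver microsomes at 0.2 mg/mL with NADPH regenerating system, compound at 50 µM in pH 7.4 25 mM phosphate buffer, 37 °C for 1 h. Quenched with acetonitrile, then supernatant dried and taken up in methanol. Unmetabolized percentage measured by UV/LC-MS. Mean of at least three experiments.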

[13] = Aqueous solubility of compound at 1 mg after 24 hrs by LC-MS/MS analysis; format: physicochemical; settings: water
Outline: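 Solid compound (1 mg) shaken in 1 mL water at 20 °C for 24 h, then filtered through 0.45 µm nylon. Dissolved concentration measured by LC-MS-MS against a methanol calibration curve, in triplicate. Mean of at least three experiments.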

[14] = target: Tyrosine-protein kinase Fyn (Homo sapiens, UniProt P06241); assay: Inhibition of recombinant full length N-terminal His6 tagged human FYN expressed in baculovirus infected sf21 cells using KVEKIGEGTYGVVYK as substrate in presence of [gamma33P]ATP by scintillation counting method
Outline: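 Fyn radiometric assay with 250 µM Src-peptide, 100 µM ATP plus γ-33P ATP, 0.00087% NP-40, 10-50 ng enzyme, 10% DMSO, 30 °C for 10 min. ID50 taken from velocity fits. Ki derived assuming ATP-competitive binding, with ATP Km 102 µM.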

[15] = tested on: HH; assay: Antiproliferative activity against human HH cells assessed as reduction in cell viability after 72 hrs by MTT assay
[16] = tested on: HuT78; assay: Induction of cell cycle arrest in human HUT78 cells assessed as accumulation at sub-G0 phase at 5 to 10 uM after 72 hrs by 7AAD staining based assay; format: functional
[17] = tested on: FEPD; assay: Induction of cell cycle arrest in human FEPD cells assessed as accumulation at sub-G0 phase at 5 to 10 uM after 72 hrs by 7AAD staining based assay; format: functional
[18] = tested on: SU-DHL-8; assay: Induction of cell cycle arrest in human SUDHL8 cells assessed as accumulation at sub-G0 phase at 5 to 10 uM after 72 hrs by 7AAD staining based assay; format: functional

Tyrosine-protein kinase Lyn, sequence (P07948 whole entry): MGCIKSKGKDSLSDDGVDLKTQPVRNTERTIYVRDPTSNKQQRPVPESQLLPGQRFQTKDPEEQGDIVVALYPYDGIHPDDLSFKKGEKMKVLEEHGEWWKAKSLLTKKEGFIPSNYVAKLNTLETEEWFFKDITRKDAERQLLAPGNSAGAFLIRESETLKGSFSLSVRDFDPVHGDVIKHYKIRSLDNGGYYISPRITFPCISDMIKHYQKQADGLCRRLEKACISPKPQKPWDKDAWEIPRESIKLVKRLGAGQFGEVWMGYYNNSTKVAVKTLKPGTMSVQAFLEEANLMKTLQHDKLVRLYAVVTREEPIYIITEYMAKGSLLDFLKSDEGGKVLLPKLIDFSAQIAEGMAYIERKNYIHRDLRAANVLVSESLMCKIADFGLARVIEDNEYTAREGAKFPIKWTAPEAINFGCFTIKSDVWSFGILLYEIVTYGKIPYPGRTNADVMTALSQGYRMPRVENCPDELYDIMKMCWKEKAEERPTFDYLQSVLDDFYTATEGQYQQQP
Tyrosine-protein kinase Fyn, sequence (P06241 whole entry): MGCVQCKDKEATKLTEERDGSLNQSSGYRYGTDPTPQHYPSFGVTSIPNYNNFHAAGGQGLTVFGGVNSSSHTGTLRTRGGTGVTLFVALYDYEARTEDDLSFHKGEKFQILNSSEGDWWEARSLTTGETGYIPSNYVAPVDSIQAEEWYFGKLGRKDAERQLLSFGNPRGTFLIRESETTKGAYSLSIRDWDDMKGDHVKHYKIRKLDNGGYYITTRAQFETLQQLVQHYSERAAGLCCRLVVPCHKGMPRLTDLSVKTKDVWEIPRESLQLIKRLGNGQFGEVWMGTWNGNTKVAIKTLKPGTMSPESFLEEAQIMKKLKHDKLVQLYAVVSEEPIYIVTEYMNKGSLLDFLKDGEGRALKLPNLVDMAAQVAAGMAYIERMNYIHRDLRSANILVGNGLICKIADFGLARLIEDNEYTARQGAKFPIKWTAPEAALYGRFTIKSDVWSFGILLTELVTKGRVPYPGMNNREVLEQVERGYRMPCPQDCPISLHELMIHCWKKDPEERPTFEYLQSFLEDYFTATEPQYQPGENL
Tyrosine-protein kinase Blk, sequence (P51451 whole entry): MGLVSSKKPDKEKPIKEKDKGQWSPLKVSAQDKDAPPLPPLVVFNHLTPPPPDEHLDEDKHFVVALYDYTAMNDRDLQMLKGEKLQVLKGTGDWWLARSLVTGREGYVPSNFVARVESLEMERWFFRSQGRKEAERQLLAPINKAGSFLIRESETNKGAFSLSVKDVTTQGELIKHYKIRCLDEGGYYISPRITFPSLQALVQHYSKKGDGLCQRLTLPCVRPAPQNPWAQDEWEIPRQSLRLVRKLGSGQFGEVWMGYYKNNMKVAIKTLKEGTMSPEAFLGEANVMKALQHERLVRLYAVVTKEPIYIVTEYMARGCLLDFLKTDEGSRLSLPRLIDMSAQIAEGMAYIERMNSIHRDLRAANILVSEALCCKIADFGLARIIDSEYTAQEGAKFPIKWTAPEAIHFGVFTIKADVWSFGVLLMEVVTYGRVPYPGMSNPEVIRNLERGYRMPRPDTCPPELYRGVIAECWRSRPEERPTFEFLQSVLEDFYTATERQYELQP

SMILES: Nc1ncnc2c1c(-c1ccc(Cl)cc1)nn2CC(Cl)c1ccccc1 (stereo not drawn)
- Papp at 5 h, 500 µM [1]: 9.95 ×10⁻⁶ cm/s
- Ki [2]: 0.19 µM
- IC50 [3]: 8.87 µM
- IC50 [4]: > 100 µM
- IC50 [5]: 13.6 µM
- IC50 [6]: 21.5 µM
- Ki [7]: 0.19 µM
- IC50 [8]: 11.4 µM
- IC50 [9]: 14.9 µM
- R% [10]: 70.4%
- IC50 [11]: 15.8 µM
- remaining at 1 h, 50 µM [12]: 85.2%
- solubility at 24 h [13]: 0.01 µg/mL (≈ 0.026 µM)
- Ki [14]: 0.16 µM
- IC50 [15]: 13.9 µM

SMILES: Cc1ccc(-c2nn(CC(Cl)c3ccccc3)c3ncnc(N)c23)cc1 (stereo not drawn)
- IC50 [3]: 12.1 µM
- IC50 [4]: 11.1 µM
- IC50 [5]: > 100 µM
- IC50 [6]: 23.4 µM
- IC50 [8]: 11.8 µM
- IC50 [9]: 19.2 µM
- IC50 [11]: > 100 µM
- IC50 [15]: 14.8 µM

SMILES: Cc1ccc(-c2nn(CCc3ccccc3)c3ncnc(N)c23)cc1
- IC50 [3]: 37 µM
- IC50 [4]: > 100 µM
- IC50 [5]: > 100 µM
- IC50 [6]: > 100 µM
- IC50 [8]: 9.74 µM
- IC50 [9]: 16 µM
- IC50 [11]: 21.5 µM
- IC50 [15]: 17.3 µM

SMILES: Nc1ncnc2c1c(-c1ccc(Cl)cc1)nn2CCc1ccccc1
- IC50 [3]: 36 µM
- IC50 [4]: > 100 µM
- IC50 [5]: > 100 µM
- IC50 [6]: > 100 µM
- IC50 [8]: 11.8 µM
- IC50 [9]: 18.6 µM
- IC50 [11]: 31.1 µM
- IC50 [15]: 18.2 µM

SMILES: Nc1ncnc2c1c(-c1ccccc1Cl)nn2CC(Cl)c1ccccc1 (racemic)
- IC50 [3]: 18.4 µM
- IC50 [4]: > 100 µM
- IC50 [5]: 38.9 µM
- IC50 [6]: > 100 µM
- IC50 [8]: 26.6 µM
- IC50 [9]: 51.5 µM
- IC50 [11]: 38.9 µM
- IC50 [15]: > 100 µM

SMILES: Nc1ncnc2c1c(-c1ccc(Br)cc1)nn2CC(Cl)c1ccccc1 (racemic)
- IC50 [3]: 11.8 µM
- IC50 [4]: 21.1 µM
- IC50 [5]: 21.7 µM
- IC50 [6]: 45.6 µM
- IC50 [8]: 11 µM
- IC50 [9]: 13.6 µM
- IC50 [11]: 21.7 µM
- IC50 [15]: 12.4 µM

SMILES: Nc1ncnc2c1c(-c1cccc(Cl)c1)nn2CC(Cl)c1ccccc1 (racemic)
- IC50 [3]: 13.7 µM
- IC50 [4]: > 100 µM
- IC50 [5]: 22.1 µM
- IC50 [6]: > 100 µM
- IC50 [8]: 27.4 µM
- IC50 [9]: 30.9 µM
- IC50 [11]: 24.9 µM
- IC50 [15]: 43.1 µM

SMILES: Nc1ncnc2c1c(-c1ccc(I)cc1)nn2CC(Cl)c1ccccc1 (racemic)
- IC50 [3]: 11.5 µM
- IC50 [4]: 12 µM
- IC50 [5]: 11.6 µM
- IC50 [6]: 13.2 µM
- IC50 [8]: 3.68 µM
- IC50 [9]: 12.6 µM
- IC50 [11]: 20.5 µM
- IC50 [15]: 5.24 µM

SMILES: Nc1ncnc2c1c(-c1ccc(CO)cc1)nn2CC(Cl)c1ccccc1 (racemic)
- Activity [16]: Active
- Papp at 5 h, 500 µM [1]: 10.8 ×10⁻⁶ cm/s
- IC50 [3]: 6.14 µM
- IC50 [4]: 4.5 µM
- IC50 [5]: 3.42 µM
- IC50 [6]: 9.29 µM
- Activity [17]: Active
- Activity [18]: Active
- Ki [7]: 0.19 µM
- IC50 [8]: 2.44 µM
- IC50 [9]: 7.02 µM
- R% [10]: 15.2%
- IC50 [11]: 10.8 µM
- remaining at 1 h, 50 µM [12]: 85%
- solubility at 24 h [13]: 0.09 µg/mL (≈ 0.237 µM)
- Ki [14]: 0.12 µM
- IC50 [15]: 2.4 µM

SMILES: CCc1ccc(-c2nn(CC(Cl)c3ccccc3)c3ncnc(N)c23)cc1 (racemic)
- IC50 [3]: 17.5 µM
- IC50 [4]: 58 µM
- IC50 [5]: 24.2 µM
- IC50 [6]: 29.7 µM
- IC50 [8]: 21.2 µM
- IC50 [9]: 22.7 µM
- IC50 [11]: 21.5 µM
- IC50 [15]: 21.1 µM

SMILES: Nc1ncnc2c1c(-c1ccc(CO)cc1)nn2CC(O)c1ccccc1 (racemic)
- IC50 [3]: 27.2 µM
- IC50 [4]: > 100 µM
- IC50 [5]: 22.3 µM
- IC50 [6]: 34.2 µM
- IC50 [8]: 12.1 µM
- IC50 [9]: 27 µM
- IC50 [11]: 26.5 µM
- IC50 [15]: 17.3 µM

SMILES: CC(Cn1nc(-c2ccc(F)cc2)c2c(N)ncnc21)c1ccccc1 (racemic)
- IC50 [3]: 12.1 µM
- IC50 [4]: > 100 µM
- IC50 [5]: 18.8 µM
- IC50 [6]: 22.9 µM
- IC50 [8]: 21.3 µM
- IC50 [9]: 22.8 µM
- IC50 [11]: > 100 µM
- IC50 [15]: 11.8 µM

SMILES: CC(Cn1nc(-c2ccc([N+](=O)[O-])cc2)c2c(N)ncnc21)c1ccccc1 (racemic)
- IC50 [3]: > 100 µM
- IC50 [4]: > 100 µM
- IC50 [5]: > 100 µM
- IC50 [6]: > 100 µM
- IC50 [8]: > 100 µM
- IC50 [9]: > 100 µM
- IC50 [11]: > 100 µM
- IC50 [15]: > 100 µM

SMILES: CCCc1ccc(-c2nn(CC(Cl)c3ccccc3)c3ncnc(N)c23)cc1 (racemic)
- IC50 [3]: 6.72 µM
- IC50 [4]: 9.9 µM
- IC50 [5]: 4.74 µM
- IC50 [6]: 31.1 µM
- IC50 [8]: 4.38 µM
- IC50 [9]: 29.4 µM
- IC50 [11]: 29.2 µM
- IC50 [15]: 48.5 µM
